Test results as given in ChEMBL document CHEMBL1138564, “Microwave-induced synthesis and anti-microbial activities of 7,10,11,12-tetrahydrobenzo[c]acridin-8(9H)-one derivatives” (2009).
In brackets after ≈: the same amount, converted by molar mass. Activity calls are given as the source filed them. The calls are words filed in the database; no cut-off is given here.

Assays:
[1] = system: Staphylococcus; assay: Antimicrobial activity against Staphylococcus albus NCIM 2178 at 500 ug/disk after 24 hrs by disk diffusion method; type: functional
Summary of the method: (§1)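 Disc diffusion. 100 µl of bacterial suspension at 10⁸ CFU/ml was spread on Mueller–Hinton agar. Discs loaded with test compound dissolved in DMSO were placed on the lawn, with a DMSO-only disc as negative control. Plates were incubated at 37 °C for 24 h, and the inhibition zone diameter was measured.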

[2] = system: Salmonella typhimurium; assay: Antimicrobial activity against Salmonella Typhimurium NCIM 2501 at 1000 ug/disk after 24 hrs by disk diffusion method; type: functional, Salmonella enterica subsp. enterica serovar Typhimurium; conditions: Salmonella enterica, NCIM 2501, 24 h; read-out: DIZ; summary of the method: as §1
[3] = system: Bacillus cereus; assay: Antimicrobial activity against Bacillus cereus NCIM 2155 at 1000 ug/disk after 24 hrs by disk diffusion method; type: functional; conditions: NCIM 2155, 24 h, read-out: DIZ
Summary of the method: (§2)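 Disc diffusion on Mueller–Hinton agar. 100 µl of bacterial suspension at 10⁸ CFU/ml is spread on the plate. Discs carry test compounds at two loadings, dissolved in DMSO; DMSO alone serves as negative control. Ofloxacin disc is the positive reference. Plates are incubated at 37 °C for 24 h, and the inhibition zone diameter is measured.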

[4] = system: Rhodotorula mucilaginosa; assay: Antimicrobial activity against Rhodotorula rubra NCIM 3174 at 500 ug/disk after 72 hrs by disk diffusion method; type: functional; conditions: NCIM 3174, 72 h, read-out: DIZ
Summary of the method: (§3)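 Fungal disc diffusion. 100 µl of suspension at 10⁶ CFU/ml was spread on Sabouraud's dextrose agar. Discs carrying test compound in DMSO were applied, with a DMSO-only disc as negative control. Plates were incubated at 27 °C for 72 h, and the zone of inhibition diameter was measured.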

[5] = system: Aliivibrio fischeri; assay: Antimicrobial activity against Vibrio fischeri NCIM 2154 after 24 hrs by serial dilution method; type: functional; conditions: NCIM 2154, 24 h
[6] = system: Lipomyces lipofer; assay: Antimicrobial activity against Lipomyces lipofer NCIM 3252 at 1000 ug/disk after 72 hrs by disk diffusion method; type: functional
Summary of the method: (§4)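 Disc diffusion on Sabouraud's dextrose agar. 100 µl of fungal suspension at 10⁶ CFU/ml is spread on the plate. Discs carry test compounds at two loadings in DMSO; DMSO alone is the negative control. Clotrimazole disc is the positive reference. Plates are incubated at 27 °C for 72 h, and the zone of inhibition diameter is measured.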

[7] = system: Rhodotorula mucilaginosa; assay: Antimicrobial activity against Rhodotorula rubra NCIM 3174 at 1000 ug/disk after 72 hrs by disk diffusion method; type: functional; conditions: NCIM 3174, 72 h, read-out: DIZ; summary of the method: as §3
[8] = system: Escherichia coli; assay: Antimicrobial activity against Escherichia coli NCIM 2065 after 24 hrs by serial dilution method; type: functional; conditions: NCIM 2065, 24 h
Summary of the method: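 Broth dilution MIC in nutrient broth, run only for organisms found sensitive in disc diffusion. Compounds are two-fold serially diluted in 1 ml sterile broth per tube, spanning 3.9 to 1000. Inoculated tubes are incubated at 37 °C for 24 h.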

[9] = system: Lipomyces lipofer; assay: Antimicrobial activity against Lipomyces lipofer NCIM 3252 at 500 ug/disk after 72 hrs by disk diffusion method; type: functional; summary of the method: as §4
[10] = system: Trichoderma viride; assay: Antimicrobial activity against Trichoderma viride NCIM 1195 at 1000 ug/disk after 72 hrs by disk diffusion method; type: functional; conditions: NCIM 1195, 72 h, read-out: DIZ; summary of the method: as §3
[11] = system: Penicillium chrysogenum; assay: Antimicrobial activity against Penicillium chrysogenum NCIM 707 at 500 ug/disk after 72 hrs by disk diffusion method; type: functional; summary of the method: as §4
[12] = system: Salmonella typhimurium; assay: Antimicrobial activity against Salmonella Typhimurium NCIM 2501 at 500 ug/disk after 24 hrs by disk diffusion method; type: functional, Salmonella enterica subsp. enterica serovar Typhimurium; conditions: Salmonella enterica, NCIM 2501, 24 h; read-out: DIZ; summary of the method: as §1
[13] = system: Klebsiella aerogenes; assay: Antimicrobial activity against Klebsiella aerogenes NCIM 2239 at 500 ug/disk after 24 hrs by disk diffusion method; type: functional; conditions: NCIM 2239, 24 h, read-out: DIZ; summary of the method: as §2
[14] = system: Proteus vulgaris; assay: Antimicrobial activity against Proteus vulgaris NCIM 2027 at 1000 ug/disk after 24 hrs by disk diffusion method; type: functional; summary of the method: as §2
[15] = system: Aspergillus flavus; assay: Antimicrobial activity against Aspergillus flavus NCIM 902 at 1000 ug/disk after 72 hrs by disk diffusion method; type: functional; conditions: NCIM 902, 72 h, read-out: DIZ; summary of the method: as §4
[16] = system: Escherichia coli; assay: Antimicrobial activity against Escherichia coli NCIM 2065 at 500 ug/disk after 24 hrs by disk diffusion method; type: functional; summary of the method: as §2
[17] = system: Penicillium chrysogenum; assay: Antimicrobial activity against Penicillium chrysogenum NCIM 707 at 1000 ug/disk after 72 hrs by disk diffusion method; type: functional; summary of the method: as §4
[18] = system: Rhodococcus corynebacterioides; assay: Antimicrobial activity against Corynebacterium rubrum NCIM 2252 at 500 ug/disk after 24 hrs by disk diffusion method; type: functional; conditions: Rhodococcoides corynebacterioides; summary of the method: as §2
[19] = system: Proteus vulgaris; assay: Antimicrobial activity against Proteus vulgaris NCIM 2027 at 500 ug/disk after 24 hrs by disk diffusion method; type: functional; summary of the method: as §2
[20] = system: Aspergillus flavus; assay: Antimicrobial activity against Aspergillus flavus NCIM 902 after 72 hrs by serial dilution method; type: functional; conditions: NCIM 535, 72 h, in the assay text read “NCIM 535” for “NCIM 902”
Summary of the method: (§5)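 MIC by broth dilution in Sabouraud's dextrose broth, only for fungi sensitive in disc diffusion. Two-fold serial dilutions of compounds are made in 1 ml broth per tube, range 3.9 to 1000. Inoculated tubes are incubated at 27 °C for 72 h.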

[21] = system: Trichoderma viride; assay: Antimicrobial activity against Trichoderma viride NCIM 1195 at 500 ug/disk after 72 hrs by disk diffusion method; type: functional; conditions: NCIM 1195, 72 h, read-out: DIZ; summary of the method: as §3
[22] = system: Aspergillus parasiticus; assay: Antimicrobial activity against Aspergillus parasiticus NCIM 904 at 500 ug/disk after 72 hrs by disk diffusion method; type: functional; conditions: NCIM 904, 72 h, read-out: DIZ; summary of the method: as §4
[23] = system: Staphylococcus; assay: Antimicrobial activity against Staphylococcus albus NCIM 2178 at 1000 ug/disk after 24 hrs by disk diffusion method; type: functional; summary of the method: as §1
[24] = system: Aliivibrio fischeri; assay: Antimicrobial activity against Vibrio fischeri NCIM 2154 at 500 ug/disk after 24 hrs by disk diffusion method; type: functional; summary of the method: as §1
[25] = system: Escherichia coli; assay: Antimicrobial activity against Escherichia coli NCIM 2065 at 1000 ug/disk after 24 hrs by disk diffusion method; type: functional; conditions: NCIM 2065, 24 h, read-out: DIZ; summary of the method: as §2
[26] = system: Bacillus subtilis; assay: Antimicrobial activity against Bacillus subtilis NCIM 2063 at 500 ug/disk after 24 hrs by disk diffusion method; type: functional; summary of the method: as §2
[27] = system: Aspergillus fumigatus; assay: Antimicrobial activity against Aspergillus fumigatus NCIM 902 at 500 ug/disk after 72 hrs by disk diffusion method; type: functional; summary of the method: as §4
[28] = system: Aspergillus flavus; assay: Antimicrobial activity against Aspergillus flavus NCIM 902 at 500 ug/disk after 72 hrs by disk diffusion method; type: functional; conditions: NCIM 902, 72 h, read-out: DIZ; summary of the method: as §4
[29] = system: Pseudomonas aeruginosa; assay: Antimicrobial activity against Pseudomonas aeruginosa NCIM 2200 at 500 ug/disk after 24 hrs by disk diffusion method; type: functional; summary of the method: as §1
[30] = system: Rhodococcus corynebacterioides; assay: Antimicrobial activity against Corynebacterium rubrum NCIM 2252 at 1000 ug/disk after 24 hrs by disk diffusion method; type: functional; conditions: Rhodococcoides corynebacterioides; summary of the method: as §2
[31] = system: Aliivibrio fischeri; assay: Antimicrobial activity against Vibrio fischeri NCIM 2154 at 1000 ug/disk after 24 hrs by disk diffusion method; type: functional; conditions: NCIM 2154, 24 h, read-out: DIZ; summary of the method: as §1
[32] = system: Pseudomonas aeruginosa; assay: Antimicrobial activity against Pseudomonas aeruginosa NCIM 2200 at 1000 ug/disk after 24 hrs by disk diffusion method; type: functional; summary of the method: as §2
[33] = system: Aspergillus parasiticus; assay: Antimicrobial activity against Aspergillus parasiticus NCIM 904 after 72 hrs by serial dilution method; type: functional; conditions: NCIM 904, 72 h; summary of the method: as §5

SMILES	zone of inhibition at 1000 µg/disc [2]	zone of inhibition at 1000 µg/disc [3]	zone of inhibition at 500 µg/disc [4]	MIC [5]	zone of inhibition at 1000 µg/disc [7]	MIC [8]	zone of inhibition at 1000 µg/disc [10]	zone of inhibition at 500 µg/disc [12]	zone of inhibition at 500 µg/disc [13]	zone of inhibition at 1000 µg/disc [15]	MIC [20]	zone of inhibition at 500 µg/disc [21]	zone of inhibition at 500 µg/disc [22]	zone of inhibition at 1000 µg/disc [25]	zone of inhibition at 500 µg/disc [28]	zone of inhibition at 1000 µg/disc [31]	MIC [33]	further results
CC1(C)CC(=O)C2=C(C1)Nc1c(ccc3ccccc13)C2c1cccc([N+](=O)[O-])c1 (stereo unspecified)	13 mm	13 mm	10 mm	62.5 µg/mL (≈ 157 µM)	15 mm	3.9 µg/mL (≈ 9.79 µM)	12 mm	10 mm	8 mm	13 mm	15.6 µg/mL (≈ 39.2 µM)	10 mm	10 mm	15 mm	9 mm	10 mm	3.9 µg/mL (≈ 9.79 µM)	zone of inhibition at 500 µg/disc ([1]; NCIM 2178, 24 h, read-out: DIZ): 7 mm; zone of inhibition at 1000 µg/disc ([6]; NCIM 3252, 72 h, read-out: DIZ): 11 mm; zone of inhibition at 500 µg/disc ([9]; NCIM 3252, 72 h, read-out: DIZ): 8 mm; zone of inhibition at 500 µg/disc ([11]; NCIM 707, 72 h, read-out: DIZ): 8 mm; zone of inhibition at 1000 µg/disc ([14]; NCIM 2027, 24 h, read-out: DIZ): 9 mm; zone of inhibition at 500 µg/disc ([16]; NCIM 2065, 24 h, read-out: DIZ): 10 mm; zone of inhibition at 1000 µg/disc ([17]; NCIM 707, 72 h, read-out: DIZ): 11 mm; zone of inhibition at 500 µg/disc ([18]; NCIM 2252, 24 h, read-out: DIZ): 8 mm; zone of inhibition at 500 µg/disc ([19]; NCIM 2027, 24 h, read-out: DIZ): 7 mm; zone of inhibition at 1000 µg/disc ([23]; NCIM 2178, 24 h, read-out: DIZ): 9 mm; zone of inhibition at 500 µg/disc ([24]; NCIM 2154, 24 h, read-out: DIZ): 7 mm; zone of inhibition at 500 µg/disc ([26]; NCIM 2063, 24 h, read-out: DIZ): 9 mm; zone of inhibition at 500 µg/disc ([27]; NCIM 902, 72 h, read-out: DIZ): 8 mm; zone of inhibition at 500 µg/disc ([29]; NCIM 2200, 24 h, read-out: DIZ): 7 mm; zone of inhibition at 1000 µg/disc ([30]; NCIM 2252, 24 h, read-out: DIZ): 9 mm; zone of inhibition at 1000 µg/disc ([32]; NCIM 2200, 24 h, read-out: DIZ): 8 mm
CC1(C)CC(=O)C2=C(C1)Nc1c(ccc3ccccc13)C2c1ccccc1O (stereo unspecified)	11 mm	10 mm	10 mm	125 µg/mL (≈ 338 µM)	14 mm	125 µg/mL (≈ 338 µM)	12 mm	10 mm	7 mm	10 mm	62.5 µg/mL (≈ 169 µM)	10 mm	10 mm	8 mm	9 mm	8 mm	3.9 µg/mL (≈ 10.6 µM)	diameter of the inhibition zone (DIZ) [1]: inactive; diameter of the inhibition zone (DIZ) [6]: inactive; diameter of the inhibition zone (DIZ) [9]: inactive; diameter of the inhibition zone (DIZ) [11]: inactive; diameter of the inhibition zone (DIZ) [14]: inactive; diameter of the inhibition zone (DIZ) [16]: inactive; diameter of the inhibition zone (DIZ) [17]: inactive; diameter of the inhibition zone (DIZ) [18]: inactive; diameter of the inhibition zone (DIZ) [19]: inactive; diameter of the inhibition zone (DIZ) [23]: inactive; diameter of the inhibition zone (DIZ) [24]: inactive; diameter of the inhibition zone (DIZ) [26]: inactive; diameter of the inhibition zone (DIZ) [27]: inactive; diameter of the inhibition zone (DIZ) [29]: inactive; diameter of the inhibition zone (DIZ) [30]: inactive; diameter of the inhibition zone (DIZ) [32]: inactive
